Screens deposited in PubChem by several laboratories.
APJ ag – agonists of human apelin receptor APJ, primary screen, CHO-K1 cells, PathHunter beta-arrestin, luminescence; P35414; 0% DMSO wells, 100% apelin; activation, % at 20 µM; actives 0.11% (n = 330,000);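 active = activation more than six SD over the plate average, tested at 20 µM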;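 also: 0% = DMSO alone and 100% = apelin-13 at 10 nM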
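system = engineered CHO-K1 APJ arrestin reporter cells | input = 1000 cells per well | timing = overnight seeding, 90 min compound at 25 °C, 1 h detection | measured by = enzyme-fragment complementation luminescence | read-out = beta-arrestin recruitment to APJ as agonist activity, luminescent signal | control set = negative DMSO alone, positive Apelin-13 at 10 nM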
CCR6 antagonist – CCR6 receptor antagonists, primary screen, cell-based, CHO-K1, luminescence, beta-arrestin, uHTS | CHO-K1 CCR6 PathHunter beta-arrestin, CCL20-stimulated | C-C chemokine receptor type 6 (Homo sapiens), P51684 | inhibition, % at 20 µM | actives 0.49% (n = 340,000);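 active = compounds whose inhibition of the agonist-driven luminescence signal at 20 µM reaches about 50%, limit read from the data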;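 also: cells stimulated with CCL20 at 14 nM final; plate controls were DMSO with CCL20 for no effect and DMSO without agonist for full effect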
DAGLB inh – DAGLB lipase inhibitors, primary screen, biochemical, fluorescence, HTS. HEK293T DAGLB membrane lysate, EnzChek fluorogenic substrate. inhibition, % at 5.17 µM. actives 0.059% (n = 340,000); in the data active = inhibition above about 34%;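 also: 0% = enzyme with vehicle and 100% = wells lacking enzyme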
Target sequence (Q8NCG7 whole entry, looked up): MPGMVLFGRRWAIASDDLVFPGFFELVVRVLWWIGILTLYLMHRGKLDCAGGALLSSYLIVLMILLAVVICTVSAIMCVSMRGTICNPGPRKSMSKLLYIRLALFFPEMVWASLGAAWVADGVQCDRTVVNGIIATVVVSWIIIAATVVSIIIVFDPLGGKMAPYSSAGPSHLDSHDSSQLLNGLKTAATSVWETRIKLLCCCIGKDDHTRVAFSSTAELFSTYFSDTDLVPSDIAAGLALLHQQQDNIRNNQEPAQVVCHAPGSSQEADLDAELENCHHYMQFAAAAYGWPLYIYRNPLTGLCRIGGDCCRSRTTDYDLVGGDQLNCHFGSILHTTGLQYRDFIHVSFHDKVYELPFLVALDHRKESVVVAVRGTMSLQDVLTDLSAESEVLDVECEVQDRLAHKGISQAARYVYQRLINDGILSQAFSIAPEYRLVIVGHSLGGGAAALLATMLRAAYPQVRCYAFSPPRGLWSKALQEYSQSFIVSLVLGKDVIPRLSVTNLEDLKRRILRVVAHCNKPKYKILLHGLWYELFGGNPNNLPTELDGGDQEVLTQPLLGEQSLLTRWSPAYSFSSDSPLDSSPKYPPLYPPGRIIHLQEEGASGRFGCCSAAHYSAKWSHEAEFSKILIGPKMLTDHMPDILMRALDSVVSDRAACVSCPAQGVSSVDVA
iPSC survival up – enhancers of single-cell hiPSC survival, primary screen, ATPlite luminescence; 100% = ROCK inhibitor wells, 0% = DMSO; survival enhancement, % at 20 µM; actives 0.044% (n = 360,000); AID 602274, 2012; in the data active = survival enhancement above about 18%;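 also: cells exposed to compounds for 16 hours before the ATP read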
CXCR6 inh – CXCR6 receptor inhibitors, primary screen, cell-based, beta-arrestin, luminescence, CHO-K1 PathHunter, 1536-well. AID 602244, 2012. actives 0.36% (n = 360,000). inhibition, % at 20 µM; in the data active = inhibition above about 34%, passing the limit was not always enough;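 also: antagonist mode with CXCL16 agonist at 10 nM final; 0% = 10 nM CXCL16 with DMSO and 100% = unstimulated wells without agonist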
APJ antag – antagonists of human apelin receptor APJ, primary screen, CHO-K1 cells, beta-arrestin complementation, luminescence; inhibition, % at 20 µM; actives 0.32% (n = 330,000); AID 2521, 2010;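 active = inhibition above about 40% at 20 µM, limit read from the data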;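 also: cells challenged with 10 nM apelin-13 agonist together with compound; plate controls were apelin-13 plus DMSO wells for no effect and DMSO wells lacking apelin-13 for full effect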
DAGLB inh conf – DAGLB lipase inhibitors, retest, confirmation, biochemical, fluorescence, HEK293T membranes; shares compounds with DAGLB inh; HEK293T DAGLB membrane lysate, EnzChek fluorogenic substrate; inhibition, % at 5.17 µM; actives 73% (n = 190); AID 504445, 2011;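 active = mean inhibition over triplicate wells above a set limit taken from the primary lipase screen, cut at about 34% in these data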;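 also: 0% = DAGLB with DMSO and 100% = wells lacking DAGLB enzyme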
The depositor's hits bear a star; . = not tested or not shown. Only some compounds are listed: those with a hit (about 0.86% of all), similar ones and a draw of the others.

SMILES	APJ ag	CCR6 antagonist	DAGLB inh	iPSC survival up	CXCR6 inh	APJ antag	DAGLB inh conf
O=C(NNC(=S)NC1CCCCC1)c1sc2ccccc2c1Cl	-1	13	13	1	0	4	.
CN(C)c1ccc(N=Nc2ccccc2C(=O)OCC(=O)NCC2CCCCC2)cc1	-8	54*	39*	-1	17	22	43*
Cc1ccccc1-c1ccccc1CN1[C@@H](C(C)C)COCCS1(=O)=O	.	26	-6	-1	3	.	.
O=C1/C(=C\c2cccc(O)c2)SC(=S)N1Cc1ccccc1	-3	10	-4	0	6	18	.
CCN(CC)c1ccc(N=Nc2nn(C)c(C)c2[N+](=O)[O-])cc1	-7	64*	44*	-2	39	55*	46*
CC1(C)CCCN(C(=O)c2ccc3c(c2NCCO)C(=O)c2ccccc2C3=O)C1	-1	22	41*	-1	0	-12	45*
O=[N+]([O-])c1cc(Cl)cc(/C=N/NC(=S)Nc2ccc(S(=O)(=O)N3CCOCC3)cc2)c1O	-7	60*	61*	0	35	33	73*
COc1ccc(NC(=O)c2nc(S(=O)(=O)Cc3cccc(C)c3)ncc2Cl)c(OC)c1	3	2	5	7	3	-8	.
CCCS(=O)(=O)NC(=O)C1(C)CCCN(C(=O)c2cc(OC)ccc2Br)C1 (stereo not drawn)	.	.	.	2	0	.	.
Cc1cc(C)c(Nc2cc(S(=O)(=O)O)c(N)c3c2C(=O)c2ccccc2C3=O)c(C)c1	.	54*	80*	0	39*	.	86*
Cc1ccccc1NC1=C(Cl)C(=O)OC1OC(=O)c1ccco1 (stereo not drawn)	-3	-6	36*	-1	-8	10	31
COc1ccccc1N=Nc1nc(-c2ccccc2)c(-c2ccccc2)[nH]1	.	67*	40*	-1	34	.	50*
O=C1c2ccccc2C(=O)c2c(O)c(O)cc(O)c21	-1	40	37*	-1	22	-10	28
COc1cc2c(c(Br)c1N)-c1cc(Br)c(N)cc1C2=O	.	.	21	3	21	.	.
COc1cc(/C=N/Nc2ccc(S(N)(=O)=O)cc2[N+](=O)[O-])cc(OC)c1O	6	34	32	0	15	-2	.
Cc1ccc(O)c(N=Cc2cc(Cc3ccccc3)cc([N+](=O)[O-])c2O)c1	-1	29	23	-1	25	-13	.
O=C(O)c1ccccc1NS(=O)(=O)c1ccc(N/N=C/c2cccc(O)c2O)c([N+](=O)[O-])c1	.	33	42*	0	23	.	53*
CC1=NN(c2ccccc2)C(=O)C1N=Nc1ccc(N)cc1 (stereo not drawn)	-1	39	35*	-4	31	19	38*
CC1CCCCN1C(=O)CSc1nc(C2CC2)nc2ccccc12 (stereo not drawn)	-3	13	-1	0	-9	18	.
O=C(NC(C(=O)N/N=C/c1cccc2ccccc12)c1n[nH]c(=O)c2ccccc12)c1ccccc1 (stereo not drawn)	-3	21	39*	6	-3	-7	40*
CCNC(=O)C1(C)CCCN1Cc1ccccc1Cl (stereo not drawn)	.	.	.	9	10	.	.
NC(=O)c1ccc(N=Nc2c(-c3ccccc3)[nH]n(-c3ccccc3)c2=O)cc1	-7	.	.	.	.	37	.
CCN(CC(=O)NC1CCS(=O)(=O)C1)Cc1nc2c(Br)cc(Br)cc2c(=O)[nH]1 (stereo not drawn)	-1	3	3	-2	-3	-10	.
Cc1cc(C)n2[nH]c(=O)c(N=Nc3ccc(S(N)(=O)=O)cc3)c2n1	-6	16	2	2	18	16	.
CCCN1C(=O)/C(=C2/C=Cc3ccccc3N2CC)SC1=S	-5	41	54*	2	28	42*	73*
SMILES	APJ ag	CCR6 antagonist	DAGLB inh	iPSC survival up	CXCR6 inh	APJ antag	DAGLB inh conf
COc1cc(/C=C2/C(=O)NN(c3ccc(C)c(Cl)c3)C2=O)cc([N+](=O)[O-])c1O	-6	42	39*	-1	37	37	38*
O=S(=O)(O)c1cc(Cl)cc(N=Nc2ccc(O)cc2O)c1O	.	49	-64	1	31	.	.
COC(=O)c1cc2c(-c3ccccc3)cc3ccccn3c-2c1C(=O)OC	2	28	37*	0	8	1	30
Cc1cc(N=Nc2ccccc2)c(NCC(O)C(O)C(O)CO)cc1C (stereo not drawn)	-5	31	45*	-1	25	21	43*
O=C1C(NS(=O)(=O)c2cccs2)=C(N2CCN(c3cccc(Cl)c3)CC2)C(=O)c2ccccc21	-1	35	41*	2	25	-33	42*
CC(C)C(=O)NC(c1cccs1)c1cc([N+](=O)[O-])c2cccnc2c1O (stereo not drawn)	4	43	36*	0	11	-24	20
CC1CCCN(c2c([N+](=O)[O-])c(=O)oc3ccccc23)C1 (stereo not drawn)	3	2	-1	-2	-1	-19	.
CCOc1ccc(/C=C2\SC(=O)N(c3ccc(O)cc3)C2=O)cc1OC	-5	13	.	.	.	-9	.
COc1cc(C=NNc2ccc(S(=O)(=O)Nc3ccccc3C(=O)O)cc2[N+](=O)[O-])ccc1O	-4	46	39*	0	19	30	50*
COc1ccc(OC)c(NC(=O)CSc2nnc(CNC(=O)c3ccccc3F)o2)c1	-2	16	36*	0	0	24	-6
CSCCNC(=O)C1(C)CCN1C(=O)CCc1ccccc1 (stereo not drawn)	.	.	.	6	-2	.	.
CN(C)c1ccc(/C=C/c2ccc3c4ccccc4ccc3[n+]2-c2ccccc2)cc1	.	83*	35*	0	62*	.	61*
Cc1ccc(-n2c(O)c(/C=N/Nc3ccc(S(=O)(=O)N4CCOCC4)cc3[N+](=O)[O-])c3ccccc3c2=O)c(C)c1	-2	38	35*	0	3	26	46*
Cc1cccc(/N=C/c2sc3ccccc3c2O)n1	4	16	0	-1	-10	-38	.
O=[N+]([O-])c1ccc(N2CCN(c3ccc(F)cc3)CC2)cc1	-2	8	55*	0	9	6	99*
COc1ccc(S(N)(=O)=O)cc1C(=O)N(C)CC(=O)Nc1ccc(N2CCOCC2)cc1	-1	8	-3	0	2	-5	.
